# Experimental data reported in ChEMBL document CHEMBL4038314, “Synthetic Modification within the "RPRL" Region of Apelin Peptides: Impact on Cardiovascular Activity and Stability to Neprilysin and Plasma Degradation” (J Med Chem, 2017).
# Calls of active or inactive are those of the source. The rule behind the calls is not given here. Starred links: 1 amine or outer side, 2 acyl side, 3 side chain; linkers in the order of their positions; H or OH if unused. Non-standard residues stand in square brackets, D forms with d. Residues, ends and D or L forms follow the SMILES beside them. Phe(4-Br) = N[C@@H](Cc1ccc(Br)cc1)C(=O)O; X1 = N=C(N)NCCCN(N[*:1])C(=O)[*:2]; azaLeu = CC(C)CN(N[*:1])C(=O)[*:2]; NMeL = CN[C@@H](CC(C)C)C(=O)O; pGlu = O=C1CC[C@@H](C(=O)O)N1; Nle = CCCC[C@H](N)C(=O)O; Aib = CC(C)(N)C(=O)O
# Tests used:
# [1] = molecular target: T1, Neprilysin (Homo sapiens, UniProt P08473); test: Drug metabolism assessed as recombinant human NEP-medited peptide proteolysis at 1 mM up to 72 hrs by LC-MS analysis; format: ADME; details: 1000 µM
# Method in brief: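 Recombinant human NEP, 3.1 nM final in 100 mM Tris, 100 mM NaCl, 10 μM ZnCl2, pH 7.5, preincubated 10 min at 37 °C. Then 5 μL of 1 mM peptide stock and dansyl-YVG internal standard added; incubated at 37 °C for up to 72 h. Extracted-ion LC−MS ratio of parent to standard compared with 0 h and converted to percent cleaved.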
# [2] = molecular target: T1, Neprilysin; test: Drug degradation in human plasma assessed as NEP-mediated degradation by measuring amount of apelin remaining after 60 mins by RP-HPLC analysis; format: ADME; details: 1 h
# Method in brief: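 Human plasma (20 μL) prewarmed to 37 °C, then 5 μL of 400 μM peptide added and incubated for set times; done in triplicate. Quenched with 10% aqueous TFA, dansyl-YVG internal standard added, and peptides recovered on a C18 spin column with 40% acetonitrile/0.1% TFA. Analysed by C18 RP-HPLC; peptide/standard peak-area ratio compared with the 0 min ratio.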
# [3] = tested on: Mus musculus; test: Cardiovascular activity in anesthetized mouse assessed as decrease in blood pressure at 1.4 uM/kg, iv relative to control; format: functional, organism-based
# Method in brief: (§1)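 Mice under 1.5% isoflurane, body temperature held at 36 °C on a heating pad. Aorta cannulated via the right carotid artery with a 1.2F PV loop catheter to record arterial pressure and heart rate continuously. Peptide given systemically through the right internal jugular vein.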
# [4] = tested on: Heart; test: Cardioprotective activity against Langendorff isolated mouse heart ischemia-reperfusion model assessed as maximum derivative change in systolic pressure over time at 1 uM administered for 10 mins during start of 40 mins reperfusion period post 30 mins ischemic induction; format: functional, tissue-based
# Method in brief: (§2)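 Mouse hearts (heparinized, isoflurane 1.5−2%) excised and Langendorff-perfused at constant 80 mmHg with modified Krebs−Henseleit buffer, 37 °C, 95% O2/5% CO2, pH 7.4. After 10 min baseline, 30 min global ischemia, then 40 min reperfusion. Peptide at 1 μM given for the first 10 min of reperfusion, with saline sham and native apelin-17 as controls. Left ventricular function recorded continuously.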
# [5] = tested on: Heart; test: Cardioprotective activity against Langendorff isolated mouse heart ischemia-reperfusion model assessed as improvement in LVDP at 1 uM administered for 10 mins during start of 40 mins reperfusion period post 30 mins ischemic induction; format: functional, tissue-based; method in brief: as §2
# [6] = tested on: Heart; test: Cardioprotective activity against Langendorff isolated mouse heart ischemia-reperfusion model assessed as improvement in RPP at 1 uM administered for 10 mins during start of 40 mins reperfusion period post 30 mins ischemic induction; format: functional, tissue-based; method in brief: as §2
# [7] = tested on: Heart; test: Cardioprotective activity against Langendorff isolated mouse heart ischemia-reperfusion model assessed as minimum derivative change in diastolic pressure over time at 1 uM administered for 10 mins during start of 40 mins reperfusion period post 30 mins ischemic induction; format: functional, tissue-based; method in brief: as §2
# [8] = tested on: Mus musculus; test: Cardiotoxicity in anesthetized mouse assessed as induction of tachycardia at 1.4 uM/kg, iv relative to control; format: toxicity, organism-based; details: in vivo, 1.4 µmol/kg; method in brief: as §1
# [9] = molecular target: T1, Neprilysin; test: Inhibition of recombinant human NEP using pyr-1-apelin-13 as substrate assessed as peptide degradation at 1 mM preincubated for 10 mins followed by substrate addition measured after 72 hrs by LC-MS analysis; details: 1000 µM
# Method in brief: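 Recombinant human NEP, 3.1 nM in Tris/NaCl/10 μM ZnCl2 buffer, pH 7.5, preincubated 10 min at 37 °C with 5 μL of 1 mM analogue stock (equimolar to substrate) plus dansyl-YVG standard. Then 5 μL of 1 mM pyr-1-apelin-13 added. Aliquots taken at 0, 1, 4, 24 and 72 h and analysed by LC−MS; duplicate per time point.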
# [10] = tested on: Mus musculus; test: Cardiovascular activity in anesthetized mouse assessed as increase in heart rate at 1.4 uM/kg, iv relative to control; format: functional, organism-based; method in brief: as §1
# T1 sequence (P08473 whole entry): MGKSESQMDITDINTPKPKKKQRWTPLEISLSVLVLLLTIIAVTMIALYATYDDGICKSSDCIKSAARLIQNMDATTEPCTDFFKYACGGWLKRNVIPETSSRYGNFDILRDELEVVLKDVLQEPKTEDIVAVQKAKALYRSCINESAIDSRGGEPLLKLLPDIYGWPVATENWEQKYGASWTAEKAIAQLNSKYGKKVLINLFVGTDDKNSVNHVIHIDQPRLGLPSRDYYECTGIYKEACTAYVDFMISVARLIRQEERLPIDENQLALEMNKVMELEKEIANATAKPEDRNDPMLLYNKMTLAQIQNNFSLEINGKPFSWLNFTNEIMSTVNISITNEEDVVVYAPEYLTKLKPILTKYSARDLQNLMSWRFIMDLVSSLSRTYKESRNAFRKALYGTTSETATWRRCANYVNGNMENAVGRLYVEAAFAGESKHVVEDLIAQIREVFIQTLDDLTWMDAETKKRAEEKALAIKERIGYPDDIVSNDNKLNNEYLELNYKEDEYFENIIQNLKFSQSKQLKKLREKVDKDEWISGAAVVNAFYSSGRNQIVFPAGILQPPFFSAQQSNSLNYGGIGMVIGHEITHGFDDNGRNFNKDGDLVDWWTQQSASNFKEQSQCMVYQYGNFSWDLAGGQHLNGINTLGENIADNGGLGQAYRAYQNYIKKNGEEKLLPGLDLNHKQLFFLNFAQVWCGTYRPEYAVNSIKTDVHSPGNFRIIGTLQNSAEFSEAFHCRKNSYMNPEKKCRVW
Compound,Drug metabolism [1],Drug degradation [2],Activity [3],Activity [4],Activity [5],Activity [6],Activity [7],Activity [8],inhibition (INH) [9],Activity [10]
CSCC[C@H](NC(=O)[C@@H]1CCCN1C(=O)CNC(=O)[C@H](CCCCN)NC(=O)[C@H](Cc1cnc[nH]1)NC(=O)[C@H](CO)NC(=O)[C@H](CC(C)C)NC(=O)[C@H](CCCNC(=N)N)NC(=O)[C@@H]1CCCN1C(=O)[C@H](CCCNC(=N)N)NC(=O)[C@H](CCC(N)=O)NC(=O)[C@H](CCCNC(=N)N)NC(=O)[C@H](CCCNC(=N)N)NC(=O)[C@H](Cc1ccccc1)NC(=O)[C@@H](N)CCCCN)C(=O)N1CCC[C@H]1C(=O)N[C@@H](Cc1ccccc1)C(=O)O,Metabolite_Detected,39%,Active,Active,Active,Active,Active,Toxic,,
CCCC[C@H](NC(=O)[C@@H]1CCCN1C(=O)CNC(=O)[C@H](CCCCN)NC(=O)[C@H](Cc1c[nH]cn1)NC(=O)[C@H](CO)NC(=O)[C@H](CC(C)C)N(C)C(=O)[C@H](CCCNC(=N)N)NC(=O)[C@@H]1CCCN1C(=O)[C@H](CCCNC(=N)N)NC(=O)[C@@H]1CCC(=O)N1)C(=O)NC(C)(C)C(=O)N[C@@H](Cc1ccc(Br)cc1)C(=O)O,Metabolite_Notdetected,59%,inactive,,,,,,Not Active,Active
CCCC[C@H](NC(=O)[C@@H]1CCCN1C(=O)CNC(=O)[C@H](CCCCN)NC(=O)[C@H](Cc1c[nH]cn1)NC(=O)[C@H](CO)NC(=O)[C@H](CC(C)C)NC(=O)[C@H](CCCNC(=N)N)NC(=O)[C@@H]1CCCN1C(=O)[C@H](CCCNC(=N)N)NC(=O)[C@@H]1CCC(=O)N1)C(=O)NC(C)(C)C(=O)N[C@@H](Cc1ccc(Br)cc1)C(=O)O,Metabolite_Detected,65%,inactive,,,,,,,inactive
CCCC[C@H](NC(=O)[C@@H]1CCCN1C(=O)CNC(=O)[C@H](CCCCN)NC(=O)[C@H](Cc1c[nH]cn1)NC(=O)[C@H](CO)NC(=O)N(CC(C)C)NC(=O)[C@H](CCCNC(=N)N)NC(=O)[C@@H]1CCCN1C(=O)[C@H](CCCNC(=N)N)NC(=O)[C@@H]1CCC(=O)N1)C(=O)NC(C)(C)C(=O)N[C@@H](Cc1ccc(Br)cc1)C(=O)O,Metabolite_Notdetected,2%,,inactive,inactive,inactive,inactive,,Not Active,
CCCC[C@H](NC(=O)[C@@H]1CCCN1C(=O)CNC(=O)[C@H](CCCCN)NC(=O)[C@H](Cc1c[nH]cn1)NC(=O)[C@H](CO)NC(=O)[C@](C)(CC(C)C)NC(=O)[C@H](CCCNC(=N)N)NC(=O)[C@@H]1CCCN1C(=O)[C@H](CCCNC(=N)N)NC(=O)[C@@H]1CCC(=O)N1)C(=O)NC(C)(C)C(=O)N[C@@H](Cc1ccc(Br)cc1)C(=O)O,Metabolite_Notdetected,38%,,,,,,,Not Active,Active
CCCC[C@H](NC(=O)[C@@H]1CCCN1C(=O)CNC(=O)[C@H](CCCCN)NC(=O)[C@H](Cc1c[nH]cn1)NC(=O)[C@H](CO)NC(=O)[C@H](CC(C)C)NC(=O)[C@H](CCCNC(=N)N)NC(=O)[C@@H]1CCCN1C(=O)[C@H](CCCNC(=N)N)NC(=O)[C@H](CCC(N)=O)NC(=O)[C@H](CCCNC(=N)N)NC(=O)[C@H](CCCNC(=N)N)NC(=O)[C@H](Cc1ccccc1)NC(=O)[C@@H](N)CCCCN)C(=O)NC(C)(C)C(=O)N[C@@H](Cc1ccc(Br)cc1)C(=O)O (H-KFRRQRPRLSHKGP[Nle][Aib][Phe(4-Br)]-OH),Metabolite_Detected,35%,Active,,,,,Toxic,,
CCCC[C@H](NC(=O)[C@@H]1CCCN1C(=O)CNC(=O)[C@H](CCCCN)NC(=O)[C@H](Cc1c[nH]cn1)NC(=O)[C@H](CO)NC(=O)[C@H](CC(C)C)N(C)C(=O)[C@H](CCCNC(=N)N)NC(=O)[C@@H]1CCCN1C(=O)[C@H](CCCNC(=N)N)NC(=O)[C@H](CCC(N)=O)NC(=O)[C@H](CCCNC(=N)N)NC(=O)[C@H](CCCNC(=N)N)NC(=O)[C@H](Cc1ccccc1)NC(=O)[C@@H](N)CCCCN)C(=O)NC(C)(C)C(=O)N[C@@H](Cc1ccc(Br)cc1)C(=O)O (H-KFRRQRPR[NMeL]SHKGP[Nle][Aib][Phe(4-Br)]-OH),Metabolite_Notdetected,47%,Active,Active,Active,Active,Active,Toxic,Not Active,
CCCC[C@H](NC(=O)[C@@H]1CCCN1C(=O)CNC(=O)[C@H](CCCCN)NC(=O)[C@H](Cc1c[nH]cn1)NC(=O)[C@H](CO)NC(=O)N(CC(C)C)NC(=O)[C@H](CCCNC(=N)N)NC(=O)[C@@H]1CCCN1C(=O)[C@H](CCCNC(=N)N)NC(=O)[C@H](CCC(N)=O)NC(=O)[C@H](CCCNC(=N)N)NC(=O)[C@H](CCCNC(=N)N)NC(=O)[C@H](Cc1ccccc1)NC(=O)[C@@H](N)CCCCN)C(=O)NC(C)(C)C(=O)N[C@@H](Cc1ccc(Br)cc1)C(=O)O (H-KFRRQRPR[azaLeu]SHKGP[Nle][Aib][Phe(4-Br)]-OH),Metabolite_Notdetected,68%,Active,Active,Active,Active,Active,Toxic,Not Active,
CCCC[C@H](NC(=O)[C@@H]1CCCN1C(=O)CNC(=O)[C@H](CCCCN)NC(=O)[C@H](Cc1c[nH]cn1)NC(=O)[C@H](CO)NC(=O)[C@H](CC(C)C)NC(=O)N(CCCNC(=N)N)NC(=O)[C@@H]1CCCN1C(=O)[C@H](CCCNC(=N)N)NC(=O)[C@H](CCC(N)=O)NC(=O)[C@H](CCCNC(=N)N)NC(=O)[C@H](CCCNC(=N)N)NC(=O)[C@H](Cc1ccccc1)NC(=O)[C@@H](N)CCCCN)C(=O)NC(C)(C)C(=O)N[C@@H](Cc1ccc(Br)cc1)C(=O)O (H-KFRRQRP[X1]LSHKGP[Nle][Aib][Phe(4-Br)]-OH),Metabolite_Notdetected,94%,Active,Active,Active,Active,Active,Toxic,Not Active,
CCCC[C@H](NC(=O)[C@@H]1CCCN1C(=O)CNC(=O)[C@H](CCCCN)NC(=O)[C@H](Cc1c[nH]cn1)NC(=O)[C@H](CO)NC(=O)[C@H](CC(C)C)NC(=O)N(CCCNC(=N)N)NC(=O)[C@@H]1CCCN1C(=O)[C@H](CCCNC(=N)N)NC(=O)[C@@H]1CCC(=O)N1)C(=O)NC(C)(C)C(=O)N[C@@H](Cc1ccc(Br)cc1)C(=O)O ([pGlu]RP[X1]LSHKGP[Nle][Aib][Phe(4-Br)]-OH),Metabolite_Notdetected,57%,,,,,,,Not Active,Active
